GAA850 FXN act – increases GAA850 frataxin promoter reporter activity | hit rate 0.56% among 360,000 | activation, % at 6 µM | HEK293 lucGAA850 FXN promoter luciferase reporter, 24 h; percent of 10 µM SAHA response;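 active = activation above the average of all compounds screened plus 3 SD, cutoff fixed separately per campaign, cut at about 7.5% in these data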;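 note: 0% = DMSO wells and 100% = 10 µM SAHA wells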
CXCR6 inh – blocks human CXCR6 beta-arrestin recruitment. O00574. AID 602244. inhibition, % at 20 µM. hit rate 0.36% among 360,000. CHO-K1 PathHunter CXCR6 beta-arrestin, luminescence; in the data active = inhibition above about 34%, passing the limit was not always enough;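 note: antagonist mode with CXCL16 agonist at 10 nM final; 0% = 10 nM CXCL16 with DMSO and 100% = unstimulated wells without agonist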
EBI2 block – antagonists of human EBI2 receptor; hit rate 0.81% among 360,000; EBI2 beta-arrestin recruitment, luminescence, 7a,25-OHC stimulated; P32249; inhibition, % at 5 µM; in the data active = inhibition above about 38%;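 note: enzyme fragment complementation signal reports receptor beta-arrestin coupling in cells; 0% = agonist plus DMSO wells and 100% = wells without agonist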
CCR6 antagonist – antagonists of human CCR6 receptor | hit rate 0.49% among 340,000 | AID 493098 | CHO-K1 CCR6 PathHunter beta-arrestin, luminescence, CCL20-stimulated | inhibition, % at 20 µM | P51684;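 active = compounds whose inhibition of the agonist-driven luminescence signal at 20 µM reaches about 50%, limit read from the data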;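 note: cells stimulated with CCL20 at 14 nM final; plate controls were DMSO with CCL20 for no effect and DMSO without agonist for full effect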
APJ antagonist – blocks the human apelin receptor APJ; P35414; CHO-K1 APJ beta-arrestin complementation, luminescence; inhibition, % at 20 µM; hit rate 0.32% among 330,000;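 active = inhibition above about 40% at 20 µM, limit read from the data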;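 note: cells challenged with 10 nM apelin-13 agonist together with compound; plate controls were apelin-13 plus DMSO wells for no effect and DMSO wells lacking apelin-13 for full effect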
Target sequence (P35414 whole entry, looked up): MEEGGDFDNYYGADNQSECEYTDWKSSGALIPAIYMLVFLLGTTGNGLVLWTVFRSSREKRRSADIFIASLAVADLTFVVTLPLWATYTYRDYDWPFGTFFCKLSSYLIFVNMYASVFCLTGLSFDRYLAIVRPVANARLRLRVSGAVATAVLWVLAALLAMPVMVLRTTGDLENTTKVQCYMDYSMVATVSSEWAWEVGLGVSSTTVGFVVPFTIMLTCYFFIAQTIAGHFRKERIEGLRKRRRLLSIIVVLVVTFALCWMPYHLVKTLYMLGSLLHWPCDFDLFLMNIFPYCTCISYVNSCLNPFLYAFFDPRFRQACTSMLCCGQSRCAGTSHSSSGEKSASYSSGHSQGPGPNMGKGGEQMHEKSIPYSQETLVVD
APJ ag – APJ receptor agonism | P35414 | CHO-K1 APJ PathHunter beta-arrestin, luminescence; 0% DMSO wells, 100% apelin | activation, % at 20 µM | hit rate 0.11% among 330,000;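 active = activation more than six SD over the plate average, tested at 20 µM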;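 note: 0% = DMSO alone and 100% = apelin-13 at 10 nM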
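Test system: CHO-K1 APJ beta-arrestin complementation cell line. Amount: cell density 1000 per well. Controls: DMSO negative, 10 nM Apelin-13 positive. Signal: luminescent beta-gal fragment complementation, chemiluminescent substrate. Read-out basis: agonist-driven arrestin binding to APJ. Timing: compound stimulation 90 min at 25 °C, detection 60 min.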
* = called active by the depositor; · = no result given. Most compounds without a hit are left out; they make up all but 2% or so of the library.

SMILES | GAA850 FXN act | CXCR6 inh | EBI2 block | CCR6 antagonist | APJ antagonist | APJ ag
O=C(NCc1ccncc1)C1CCN(S(=O)(=O)c2ccc(F)cc2)CC1 | -1 | 2 | -3 | 9 | 4 | -2
COc1cc(N=C2C(=O)N3c4c(cccc42)C(C)=CC3(C)C)cc(OC)c1 | 0 | 14 | -13 | 61* | 13 | -6
Nc1ccccc1SC(CC(=O)c1ccccc1)c1ccc([N+](=O)[O-])cc1 (centres undefined) | 8.0* | 2 | 3 | · | · | ·
CC1(Cc2cccc(C(F)(F)F)c2)C(=O)Nc2ccc(-c3ccc(F)c(Cl)c3)cc21 (centres undefined) | 0 | 2 | 22 | · | · | ·
CCOC(=O)c1c(SCCN2CCCCC2)n(-c2ccccc2)c(=S)n(-c2ccccc2)c1=O | 3 | 86* | 9 | 99* | · | ·
CC(=O)OC[C@]12CC[C@H]3[C@@](C)(CC[C@H]4C(C)(C)CCC[C@]34C)[C@@H]1CC(C1=CC(=O)OC1O)O2 (some centres undefined) | -15 | 39 | 87* | · | · | ·
COc1cc(NS(=O)(=O)c2cc(C(=O)NCCc3ccccn3)ccc2OC)cc(OC)c1 | 1 | -3 | 1 | 5 | 5 | -1
Cn1c(SCC(=O)Nc2cccnc2Cl)nnc1-c1ccco1 | -2 | 1 | 0 | 3 | 8 | -2
CCNC(=O)C1(C)CCCN1Cc1ccccc1Cl (centres undefined) | 2 | 10 | 0 | · | · | ·
CCCc1ccc(-c2cc(C(=O)NN3CCOCC3)c3ccccc3n2)cc1 | 8.3* | 9 | 2 | 10 | 11 | -1
C=CCNc1nc(NCc2ccc(N(C)C)cc2)c2sc(-c3ccccc3)cc2n1 | 3 | 4 | 40 | · | · | ·
CN(C)CCC(=O)N1C/C(=C/c2ccccc2)C(=O)/C(=C\c2ccccc2)C1 | -15 | 66* | 39 | 78* | · | ·
C/C(CCC(C)C)=N\Nc1cc(C)c2ccccc2n1 | 2 | 35 | -1 | 56* | 43* | 0
O=C(N/N=C/c1ccc(N2CCOCC2)s1)c1ccccc1Cl | 4 | -8 | -3 | 18 | 2 | -3
CCOc1cc(/C=C2\SC(=S)N(NC(=O)c3cccnc3)C2=O)ccc1O | 0 | 37 | 12 | 43 | 44* | -9
O=C1ON=C(c2ccccc2)/C1=C/c1ccc(O)cc1 | -1 | 46* | -34 | 39 | 8 | -2
N#CC1=C(N)C(C#N)(C#N)C(c2ccncc2)C2CN(C(=O)OCc3ccccc3)CC=C12 (centres undefined) | 0 | 23 | 14 | 56* | 16 | -8
CCCN(CCC)CCNS(=O)(=O)c1ccc2c(c1)oc(=O)n2C | -3 | -4 | 0 | 119* | 3 | -1
CC1(C)Cc2c(cnn2-c2ccccc2)C(NC(=O)CCCn2cncn2)C1 (centres undefined) | 4 | -2 | 5 | 10 | 10 | -2
CCOc1ccc(S(=O)(=O)N(C)CC(=O)N2CCN(CC)CC2)cc1 | 0 | 0 | 3 | 6 | 8 | -1
COc1ccc(Nc2cc(Nc3ccc(OC)cc3)ncn2)cc1 | -1 | -1 | -2 | 9 | 15 | 0
CN=c1scc(-c2ccc([N+](=O)[O-])cc2)n1/N=C/c1ccco1 | -1 | 1 | -8 | 1 | 4 | -4
C/C(N=Nc1nc2ccccc2s1)=N\Nc1ccccc1O | 1 | 50* | 18 | 65* | 36 | -10
CN(C)CC1CCC/C(=C\c2ccc(OC(=O)/C=C/c3ccccc3)cc2)C1=O (centres undefined) | 2 | 34 | 4 | 62* | · | ·
COCc1cc(C)nc(SCC(=O)Oc2ccccc2)c1C#N | 1 | -5 | -3 | 7 | 26 | 0
SMILES | GAA850 FXN act | CXCR6 inh | EBI2 block | CCR6 antagonist | APJ antagonist | APJ ag
O=C(O)c1cc(NC(=O)c2ccc3c(c2)C(=O)N(Cc2cccnc2)C3=O)cc(C(=O)O)c1 | -1 | 4 | -6 | 0 | 9 | -1
COc1ccc(OCc2cnc(Cl)s2)cc1 | 17* | -7 | -3 | 15 | -12 | 4
O=C1C(=Cc2ccco2)CCCC1=Cc1ccco1 | 12* | 5 | 5 | 17 | · | ·
CN(Cc1ccccc1)S(=O)(=O)c1ccc(NC(=S)NC(=O)C2CCCCC2)cc1 | 0 | 33 | 18 | 51* | 5 | -4
COc1ccc(C(=O)Oc2cc(/C=N/NC(N)=S)ccc2OC)cc1 | -4 | 20 | -8 | 4 | -7 | 6
O=C1CC(C(=O)Nc2ccc(Cl)cc2[N+](=O)[O-])C2(CCCCC2)O1 (centres undefined) | 1 | -8 | -9 | 57* | -12 | 4
CCOc1ccc(C(=O)NC(=S)Nc2ccc(N3CCC(C)CC3)cc2)cc1[N+](=O)[O-] | 1 | 24 | 8 | 53* | · | ·
CSc1ccccc1C(=O)N1CCN(c2ccc(F)cc2)CC1 | 3 | -4 | 2 | 10 | -4 | -1
COc1ccc(OC)c2sc(N(CCCN(C)C)C(=O)CCS(=O)(=O)c3ccccc3)nc12 | 31* | 62* | 54* | 70* | 39 | 0
COc1nc(N)nc(N2CCOCC2)n1 | 1 | -2 | -14 | -3 | -8 | -2
C#CCNC(=O)C[C@@H]1C[C@@]2(C(=O)OCC)CCCC=C2N(Cc2ccc3c(c2)OCO3)C1=O | · | 12 | -7 | · | · | ·
Cc1cc(C)cc(NC(=O)CN2CCN(CCN=CC3=C(O)CC(c4ccc(Cl)cc4)CC3=O)CC2)c1 (centres undefined) | 1 | -3 | 3 | 12 | 5 | -3
NC(=O)C1CCN(C(=O)c2ccc(NS(=O)(=O)c3ccc(Br)s3)cc2)CC1 | 1 | -5 | -14 | 13 | 10 | -3
O=C(NC(C(=O)N/N=C/c1cc([N+](=O)[O-])ccc1O)c1n[nH]c(=O)c2ccccc12)c1ccccc1 (centres undefined) | 0 | 5 | 9 | 27 | 35 | -7
O=C(Nc1ccc(F)c(Cl)c1)c1cncs1 | 4 | -5 | -3 | 21 | -21 | -3
COc1ccc(F)cc1-c1cc(C(=O)NC2CCCCC2)[nH]n1 | 1 | -6 | -4 | · | · | ·
COCc1cc(=O)[nH]c(Nc2nc3ccccc3o2)n1 | 0 | 16 | 5 | 0 | 18 | -1
CCSC1=NC(C)(C)C=C(/C=C/c2ccc(Cl)cc2Cl)N1 | 0 | 20 | 13 | 66* | 12 | -8
SC(COCc1ccccc1)CN1CCN(Cc2ccc3c(c2)OCO3)CC1 (centres undefined) | 0 | 26 | 10 | 64* | -9 | -3
COc1ccc(CCNC(=O)CSc2cn(Cc3ccccc3)c3ccccc23)cc1OC | 0 | 8 | 42 | 23 | 11 | 3
CCCCC(=O)N(C)c1c(C)nc2ccc(C(=O)Nc3cccc(NS(C)(=O)=O)c3)cn12 | 1 | 2 | -8 | · | · | ·
N#CC(C#N)=C1C=CC=CN1/C(=C\c1ccco1)C(=O)c1ccc(Br)cc1 | -16 | 103* | 77* | 104* | · | ·
O=C1[C@H]2[C@@H](c3ccc(F)cc3)N3C(=O)N(c4ccccc4)C(=O)[C@@]3(Cc3ccc(Cl)cc3)[C@H]2C(=O)N1C1CCCCC1 | 11* | 6 | 2 | 0 | -3 | 7
O=C(O)CCCN1C(=O)/C(=C\c2ccc(-c3nc4ccccc4s3)o2)SC1=S | 0 | 43* | 31 | 24 | 11 | -6
